Measured values from different studies.
Compare with care: the assays were run in different laboratories. In brackets after ≈: the same amount, converted by molar mass.

SMILES	target or system	assay	system	conditions	endpoint	value
Cc1nc(Nc2ncc(C(=O)Nc3c(C)cccc3Cl)s2)cc(N2CC[C@H](O)C2)n1	NALM-6	cell growth or viability, ATP luminescence	–	10 µM, 72 h	inhibition	68%
COc1cc(N=C2C(=O)N(Cc3ccccc3)c3ccccc32)cc(OC)c1	L02	cell growth or viability, MTT	–	48 h	IC50	> 100 µM
CNC(=S)NN=Cc1ccc(F)cc1	Leishmania tropica	parasite growth, MTT	–	72 h, promastigote	IC50	441 µM
Nc1nn2c(-c3ccc(Cl)cc3Cl)cc(-c3ccc(OCc4ccccc4)cc3)nc2c1N=Nc1ccc(F)cc1	Saccharomyces cerevisiae	microbial killing, broth dilution	ATCC9763	–	MFC	62.5 µg/mL (≈ 107 µM)
C[C@H]1CNCCN1c1nccc(-c2onc3c2CCC[C@@]32CCCc3sc(N)c(C#N)c32)n1	BaF3	cell growth or viability	–	72 h	EC50	0.374 µM
CCOC(=O)C1=C(CN2CCC(C(=O)Nc3cccc(B(O)O)c3)C2)NC(c2nccs2)=NC1c1ccc(F)cc1Br (stereo not drawn)	Hepatitis B virus	viral replication, inhibitor, qPCR	HepDES19	72 h	EC50	0.9 µM
Cc1ccc(CN2C(=O)C(=Nc3cccc(Cl)c3)c3ccccc32)cc1	L02	cell growth or viability, MTT	–	48 h	IC50	4.76 µM
CCOC(=O)C1=C(CN2CCC[C@H]2C(=O)Nc2ccc(B(O)O)cc2)NC(c2nccs2)=N[C@H]1c1ccc(F)cc1Br	Hepatitis B virus	viral replication, inhibitor, qPCR	HepDES19	72 h	EC50	1 µM
Cc1nc(NC(=O)N2CCC[C@H]2C(N)=O)sc1-c1ccnc(C(C)(C)C(F)(F)F)c1	CAL-51	cell growth or viability, ATP luminescence	–	5 days	EC50	26 µM
O=C1C(=Nc2cccc(Cl)c2)c2ccccc2N1Cc1ccc([N+](=O)[O-])cc1	L02	cell growth or viability, MTT	–	48 h	IC50	22.7 µM
Fc1ccc(C=NNC(=S)Nc2cccnc2)cc1	Leishmania tropica	parasite growth, MTT	–	72 h, promastigote	IC50	314 µM
O=C1C(=Nc2ccccc2I)c2ccccc2N1Cc1ccc(Br)cc1	L02	cell growth or viability, MTT	–	48 h	IC50	35.2 µM
C[C@H](Oc1nccc(-c2noc([C@@]3(C)CCCc4sc(N)c(C#N)c43)n2)n1)[C@@H]1CCCN1C	BaF3	cell growth or viability	–	72 h	EC50	0.317 µM
CNC(=S)NN=Cc1ccc(O)c(OC)c1	Leishmania tropica	parasite growth, MTT	–	72 h, promastigote	IC50	200 µM
CCOC(=O)C1=C(CN2CCN(Cc3ccc(B4OC(C)(C)C(C)(C)O4)cc3)CC2)NC(c2nccs2)=NC1c1ccc(F)cc1Br (stereo not drawn)	Hepatitis B virus	viral replication, inhibitor, qPCR	HepDES19	72 h	EC50	1.2 µM
O=C1C(=Nc2ccc(Cl)cc2Br)c2ccccc2N1Cc1ccc([N+](=O)[O-])cc1	L02	cell growth or viability, MTT	–	48 h	IC50	20.4 µM
C[C@H]1CNCCCN1c1nccc(-c2noc3c2CCC[C@@]32CCCc3sc(N)c(C#N)c32)n1	BaF3	cell growth or viability	–	72 h	EC50	0.188 µM
CCOC(=O)C1=C(CN2CCC[C@H]2C(=O)Nc2cccc(B(O)O)c2)NC(c2nccs2)=N[C@H]1c1ccc(F)cc1Br	Hepatitis B virus	viral replication, inhibitor, qPCR	HepDES19	72 h	EC50	1.9 µM
